Data: PMC4203513 (Autophagy, 2014)
Entries after “also recorded” stand apart in the source; their conditions may differ. Like-named read-outs stand apart in the source and are kept apart here.

Tests used:
newly diagnosed GB = details: radiation and carmustine with or without CQ; cited from earlier work
[1] = tested on: patients with newly diagnosed glioblastoma; experiment: Phase II adverse events related to study drug; assay type: in vivo, human
[2] = Population pharmacokinetics of HCQ in whole blood; assay type: in vivo, human
[3] = tested on: autophagic vacuoles in peripheral blood mononuclear cells; experiment: Electron microscopy scoring of autophagic vacuoles in PBMC; assay type: in vivo, human
Method in brief: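 PBMC were fixed in 2% glutaraldehyde and held at 4 °C. Micrographs at 10,000–12,000× covered 20–25 mononuclear cells per sample, from multiple fields. Two blinded scorers counted AV by morphological criteria, excluding mitochondria-like structures, and their counts were averaged. A mixed-effects model used time (baseline, week 3, week 9) and a random subject effect.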

[4] = tested on: patients with newly diagnosed glioblastoma; assay type: in vivo, human
[5] = tested on: autophagic vacuoles in peripheral blood mononuclear cells; experiment: PK-PD analysis; assay type: in vivo, human; details: at 9 wk
[6] = tested on: newly diagnosed glioblastoma; details: phase III trial, RT plus concomitant and adjuvant TMZ; cited from earlier work
[7] = phase II, n = 76, HCQ + RT + TMZ
[8] = HCQ 800 mg/d with RT + TMZ, during chemoradiation

Compound: CCN(CC)CCCC(C)Nc1ccnc2cc(Cl)ccc12 (stereo not shown) [CQ, Chloroquine]
- median overall survival (newly diagnosed GB): trend toward increased median overall survival

Compound: CCN(CCO)CCCC(C)Nc1ccnc2cc(Cl)ccc12 (stereo not shown) [HCQ, hydroxychloroquine]
- patients off treatment due to toxicity ([1]; phase I and II patients, RT + TMZ + HCQ): 3%
- Abdominal pain, Grade 3 [1, 7]: 1 (1) number of patients (%)
- Abdominal pain, Total (grade 3 and 4) [1, 7]: 1 (1) number of patients (%)
- Alanine aminotransferase increased, Grade 3 [1, 7]: 2 (3) number of patients (%)
- Alanine aminotransferase increased, Total (grade 3 and 4) [1, 7]: 2 (3) number of patients (%)
- Blood bilirubin increased, Total (grade 3 and 4) [1, 7]: 1 (1) number of patients (%)
- Constipation, Grade 4 [1, 7]: 1 (1) number of patients (%)
- Constipation, Total (grade 3 and 4) [1, 7]: 1 (1) number of patients (%)
- Eye disorders, Grade 3 [1, 7]: 1 (1) number of patients (%)
- Eye disorders, Total (grade 3 and 4) [1, 7]: 1 (1) number of patients (%)
- Fatigue, Grade 3 [1, 7]: 1 (1) number of patients (%)
- Fatigue, Total (grade 3 and 4) [1, 7]: 1 (1) number of patients (%)
- Neutrophil count decreased, Grade 3 [1, 7]: 3 (4) number of patients (%)
- relationship of HCQ exposure / whole blood concentration to dose ([2]; HCQ 200 to 800 mg/d): dose-proportional relationship; also recorded: dose-proportional and sustained exposure
- time-dependent trend of HCQ concentrations in whole blood ([2]; groups of patients receiving the same dose): did not show a significant time-dependent trend
- mean tlag (individual estimates) ([2]; individual PK parameter estimates derived from the population model, range 0.97 to 1.25): 1.06 h
- mean V/F (individual estimates) ([2]; individual PK parameter estimates derived from the population model, range 26 to 5483): 483.96 L
- V2/F (individual estimates) ([2]; individual PK parameter estimates derived from the population model, range 558 to 2208): 963 L
- increase in mean autophagic vacuole count (mixed-effects model) ([3]; all patients (n = 40), P = 0.041): 0.075 per wk
- treatment-associated increase in AV diameter ([3]; one patient, 800 mg HCQ cohort): 2.5 fold
- treatment-associated increase in AV perimeter ([3]; one patient, 800 mg HCQ cohort): 10 fold
- treatment-associated increase in percent of cytoplasm involved by AV ([3]; one patient, 800 mg HCQ cohort): 9 fold
- dose-limiting toxicities (DLTs) ([4]; HCQ 200 mg/d with RT + TMZ): no dose-limiting toxicities
- dose-limiting toxicities (DLTs) ([4]; HCQ 400 mg/d with RT + TMZ): no dose-limiting toxicities; also recorded: no further DLTs were observed
- dose-limiting toxicities (DLTs) ([4]; HCQ 600 mg/d with RT + TMZ, 3 patients): no DLTs
- dose-limiting toxicity ([4]; HCQ 800 mg/d with RT + TMZ): early and severe myelosuppression; also recorded: dose-limiting myelosuppression
- subjects with Grade 3 and 4 neutropenia and thrombocytopenia ([4]; HCQ 800 mg/d with RT + TMZ): 3/3
- patients with grade 4 neutropenia [4, 8]: 2/3
- patients with grade 4 thrombocytopenia [4, 8]: 3/3
- other grade 2 toxicities common to all dose levels ([4]; HCQ 200 to 800 mg/d with RT + TMZ): nausea, fatigue, constipation, and diarrhea
- maximum tolerated dose (MTD) of HCQ ([4]; oral daily, in combination with RT and concurrent and adjuvant TMZ): 600 mg/day
- PK-PD correlation in PBMC [5]: not significant

Compound: Cn1nnc2c(C(N)=O)ncn2c1=O [TMZ, temozolomide]
- failure rate (death) [6]: 0.6 per person-year of follow-up
